Hits are enriched below; roughly 2.3% of the tested compounds scored in any of these assays.
Insulin prom up: MIN6 insulin promoter up-regulation | MIN6 insulin promoter-GFP reporter, high-content imaging; stronger effect = higher value | z-score at 5 µM | 190,000 compounds, 0.3% hits;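 active = z-score above 3 at 5 µM with at least 500 cells counted in the well; inconclusive = wells under 500 cells, flagged as cytotoxic or low count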
sdo1 growth: compounds rescuing growth of sdo1-depleted yeast, bone marrow failure model; S. cerevisiae sdo1-depleted JHY4D growth rescue, OD600 30 h; stronger effect = higher value; pdr5 snq2 efflux-pump mutant strain; z-score at 10 µM; 140,000 compounds, 0.21% hits;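 active = z-score above 3 at both the 24 hr and the 30 hr optical density reads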;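 note: z-score against mean and SD of all compound wells on the same plate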
ROMK mod: human ROMK K+ channel modulation, primary screen; B-score at 10 µM; Tet-inducible ROMK, thallium flux fluorescence; actives lie on both sides; 130,000 compounds, 2% hits;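 active = signal ratio slope over the read window, or its plate-corrected B-score, at least 3 SD from the plate mean, either direction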;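 note: B-score of the F/F0 ratio slope over 7 to 12 s after thallium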
Autophagy mod: modulators of autophagy; MEF GFP-LC3 puncta imaging; test concentration mostly 10 µM; calls only at 10 µM (by protocol); 190,000 compounds, 0.98% hits; AID 463193;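 active = percentage of spot-positive cells more than 3 SD above its plate mean, without a fluorescence outlier flag or 80% toxicity; inconclusive = no clear call, values can overlap the other calls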;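 note: spot-positive cell cutoff set from DMSO-treated cells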
ABCB1 inh: blocks JC-1 efflux by human ABCB1 transporter; CCRF-Adr cells, flow cytometry; inhibition, % at 6.6 µM; 190,000 compounds, 0.067% hits; AID 1326; P08183; in the data active = inhibition above about 40%;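 note: 0% = vehicle and 100% = reference inhibitor; higher value means more JC-1 retained so stronger ABCB1 efflux block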
ABCG2 block: inhibitors of human ABCG2 transporter, ABCB1 counter-screen; IgMXP3 cells, JC-1 efflux, flow cytometry; inhibition, % at 6.6 µM; 190,000 compounds, 0.1% hits; AID 1325; Q9UNQ0;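 active = inhibition above 80%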;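 note: 0% = DMSO and 100% = nicardipine control wells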
Target sequence (Q9UNQ0 whole entry, looked up): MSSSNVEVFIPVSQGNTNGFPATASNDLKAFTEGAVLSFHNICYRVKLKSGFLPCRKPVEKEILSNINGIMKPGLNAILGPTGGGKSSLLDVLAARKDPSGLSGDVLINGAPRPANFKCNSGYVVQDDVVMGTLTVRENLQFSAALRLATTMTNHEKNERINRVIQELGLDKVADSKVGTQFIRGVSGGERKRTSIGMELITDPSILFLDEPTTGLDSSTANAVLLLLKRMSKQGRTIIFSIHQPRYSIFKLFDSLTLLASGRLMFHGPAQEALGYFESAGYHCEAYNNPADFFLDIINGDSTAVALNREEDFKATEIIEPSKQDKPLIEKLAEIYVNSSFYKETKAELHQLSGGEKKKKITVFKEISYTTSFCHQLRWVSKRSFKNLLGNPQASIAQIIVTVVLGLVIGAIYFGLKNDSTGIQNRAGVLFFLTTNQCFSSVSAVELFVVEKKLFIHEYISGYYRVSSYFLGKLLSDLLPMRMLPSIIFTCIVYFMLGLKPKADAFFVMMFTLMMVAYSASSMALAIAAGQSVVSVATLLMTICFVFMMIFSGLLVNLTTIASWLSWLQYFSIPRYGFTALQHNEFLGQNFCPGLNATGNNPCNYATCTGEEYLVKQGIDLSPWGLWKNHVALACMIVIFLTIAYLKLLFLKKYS
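Test system: IgMXP3 (ABCG2) plus far-red-tagged CCRF-Adr (ABCB1) cells. Reagent: JC-1 dye as substrate. Timing: 10 min exposure at 25 °C with rotation, no wash. Measured by: flow cytometric JC-1 green MFI at 530 nm. Read-out: percent efflux inhibition, scaled nicardipine 100% to DMSO 0%. Control set: nicardipine and DMSO wells.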
Active calls of the source: *; i = inactive; ? = inconclusive; nt = no result given; + = active, no number; [ ] = remark or other dose.

SMILES | Insulin prom up | sdo1 growth | ROMK mod | Autophagy mod | ABCB1 inh | ABCG2 block
CC(=O)C1=C(C)NC(SCC(=O)c2ccccc2)=C(C#N)C1c1ccco1 (stereo not drawn) | -0.56 | -0.87 | -0.0098 | i | 4 | 80
COc1ccc(Cl)cc1C(=O)NCC(c1ccco1)N1CCCC1 (stereo not drawn) | -0.29 | 0.07 | nt | + | 0 | 3
CN(C)S(=O)(=O)N1CCCC(C(=O)c2ccc(C(F)(F)F)cc2)C1 (stereo not drawn) | -0.24 | nt | -0.27 | i | 0 | 1
CC1CCN(c2c(NCc3ccc(C(=O)N4CCc5ccccc54)cc3)c(=O)c2=O)CC1 | 1.5 | 0.64 | nt | + | -1 | 2
COc1ccc(NC(=O)c2ccc3c(c2)NC(=O)CO3)cc1OC | nt | nt | nt | i | 0 | 1
COc1c2ccccc2c(OC)c2ccccc12 | 0.09 | nt | 1.3 | + | 1 | 2
CCOc1ccccc1C(=O)Nc1ccccc1-c1ccccc1 | -0.36 | -0.41 | -1.4 | i | 2 | 32
O=c1c2cccc3c(N4CCOCC4)ccc(c32)c2nc3ccccc3n12 | 9.8* | nt | nt | nt | nt | nt
Cn1c(NCc2ccccc2)nc2c1c(=O)n(Cc1ccc(Br)cc1)c(=O)n2C | -1.3 | -2 | -0.47 | i | 1 | 4
Cc1ccccc1OCC(O)Cn1nnc2ccccc21 (stereo not drawn) | -0.21 | -0.4 | -1.3 | + | 0 | 1
Cc1ccc(NC(=O)COC(=O)C2CC(=O)N(Cc3ccccc3)C2)cc1S(=O)(=O)N(C)C (stereo not drawn) | -0.34 | nt | 0.011 | i | 0 | 0
CC1(C)CC(=O)C(N=Nc2ccc(C(F)(F)F)cc2[N+](=O)[O-])=C(O)C1 | -0.46 | nt | nt | nt | nt | nt
CN1CCN(NC(=O)Nc2cccc(Cl)c2Cl)CC1 | -0.89 | nt | nt | + | 1 | 11
CCc1ccc(NC(=O)CCn2cccc2)cc1 | 0.37 | 0.31 | 0.062 | i | 0 | 1
COc1ccccc1C1C=C(c2ccc(Cl)cc2)Nc2nc(N3C(=O)CCC3=O)nn21 (stereo not drawn) | -0.01 | -0.22 | -6* | i | 0 | 0
COc1ccc(C(=O)C2CCCN(C(=O)C3=CCCC3)C2)c(C)c1 (stereo not drawn) | -0.33 | nt | 0.25 | i | 1 | 3
CC(C)[C@H](NC(=O)c1ccco1)C(=O)NC12CC3CC(CC(C3)C1)C2 | -0.29 | nt | -0.97 | i | 1 | 3
O=C1CCC(=O)N1c1nc2n(n1)C(c1ccccc1)C=C(c1ccc(Br)cc1)N2 (stereo not drawn) | nt | 1.8 | -4* | i | 0 | 0
CCN1C(=O)N(CC)C2C1N(CO)C(=O)N2CO (stereo not drawn) | 0.03 | nt | -0.34 | i | 0 | -1
Cc1cc(Cl)ccc1NC(=O)CCC(=O)N/N=C/c1cc([N+](=O)[O-])ccc1O | nt | nt | 0.02 | i | 1 | 8
CSc1ccc(CN2CCC(CO)(Cc3ccc(Cl)cc3)CC2)cc1 | nt | nt | -3 | + | 2 | 10
CCOC(=O)N1CCN(C(=O)C2CCCN(Cc3nc(-c4ccc(Cl)cc4)oc3C)C2)CC1 (stereo not drawn) | -0.71 | -0.5 | nt | + | 3 | 2
Cc1cc(C)nc(N2CCCC(C(=O)NCc3ccccc3F)C2)n1 (stereo not drawn) | nt | nt | -1.4 | i | 0 | 0
Cc1nn2c3ccccc3nc2n(Cc2ccccc2)c1=O | nt | nt | nt | i | nt | nt
Nc1cc(Cl)ccc1C(=O)OCC(=O)N1CCOCC1 | 0.26 | nt | nt | nt | nt | nt
SMILES | Insulin prom up | sdo1 growth | ROMK mod | Autophagy mod | ABCB1 inh | ABCG2 block
CCC(CC)C1=NN2C(=N)/C(=C\c3cc(C)n(-c4cccc(C)c4)c3C)C(=O)N=C2S1 | 0.38 | -1 | -0.15 | + | 0 | -4
O=C(CCCSc1nc2ccccc2[nH]1)N1CCN(c2ccc([N+](=O)[O-])cc2)CC1 | -0.39 | -0.76 | -5.4* | i | 9 | 6
CCN(CC)CCN1C(=O)c2oc3ccccc3c(=O)c2C1c1ccccc1 (stereo not drawn) | 3.7* | 0.08 | 0.31 | i | -1 | 0
C/C(=N\NC(=O)CC(C)C)c1ccc(N2CCCCC2)cc1 | 0.11 | 1.1 | -0.064 | i | 0 | 49
c1ccc(-c2ccccc2OCCCCN2CCCCCC2)cc1 | -1.6 | nt | -2 | i | 1 | -2
COc1ccccc1N1CCN(S(=O)(=O)c2ccc3c(c2)n(C)c(=O)n3C)CC1 | nt | nt | 0.5 | i | 1 | 2
O=[N+]([O-])c1ccc(O)c(/C=N/NC(=S)Nc2ccc(Cl)cc2Cl)c1 | 0.94 | nt | 2.9* | nt | nt | nt
Cc1ccc(-c2csc3nc[nH]c(=S)c23)cc1 | -0.01 | -1.7 | 10* | i | -1 | -1
CC(C(=O)NCc1ccc(F)cc1)c1ccc([N+](=O)[O-])cc1 (stereo not drawn) | 0.18 | nt | -0.67 | i | 1 | 3
O=C(Nc1ccccc1N1CCN(c2ccccc2)CC1)C12CC3CC(CC(C3)C1)C2 | -0.83 | 0.05 | 0.17 | + | 1 | 5
O=C(N/N=C/c1cc2cc3c(cc2nc1Cl)OCO3)c1ccncc1 | -0.24 | nt | nt | nt | nt | nt
O=[N+]([O-])c1ccc(N2CCN(S(=O)(=O)c3ccc(Cl)cc3)CC2)cc1NCC1CCCO1 (stereo not drawn) | 0.49 | 0.06 | nt | + | 1 | 3
Cc1cc(C)cc(-n2c(=O)c3sccc3n(CC(=O)NCc3ccco3)c2=O)c1 | 4.6* | 2.2 | nt | i | 0 | -3
CCN(CC)S(=O)(=O)c1ccc(NC(=O)C2c3ccccc3Oc3ccccc32)cc1 | nt | -0.67 | 0.73 | i | 0 | 0
Cc1nc2c(C#N)c[nH]n2c(=O)c1CCO | 0.15 | nt | nt | nt | nt | nt
OC1(c2cccc(C(F)(F)F)c2)CCN(c2ncnc3c2[nH]c2ccccc23)CC1 | nt | -0.73[7.6 µM] | 0.014 | + | 2 | 4
NS(=O)(=O)c1ccc(CCNS(=O)(=O)c2cccc(C(=O)O)c2)cc1 | -0.52 | nt | nt | nt | nt | nt
c1ccc(-c2cn3nc(-c4ccccc4)cnc3n2)cc1 | -0.05 | 1.1 | nt | + | 0 | 36
Cc1cc(Cl)ccc1C(=O)C1CCCN(C(=O)c2ccc3ncccc3c2)C1 (stereo not drawn) | nt | nt | -0.17 | i | 0 | 0
Cc1ccc(-n2c3c(c(=O)[nH]c2=O)C(C(F)(F)F)(C(F)(F)F)NC(=O)N3)cc1 | 3* | 1 | nt | i | 0 | 0
N#Cc1ccc(-c2ccc(Cl)cc2)nc1SCC(=O)c1cccc(Cl)c1 | 6.9* | 0.02 | 1.6 | + | 0 | 15
Cc1ccc(C)c(N2CCN(CCCNC(=O)Cn3cccc3C(=O)c3ccccc3)CC2)c1 | nt | nt | -1 | + | 3 | 1
Cc1ccc(C(=O)OCC(=O)N(C)C2CCS(=O)(=O)C2)cc1[N+](=O)[O-] (stereo not drawn) | -0.29 | nt | nt | i | 1 | 0
CCO[C@H]1OC(C(=O)O)=C[C@@H](c2ccc3c(c2)OCO3)[C@@H]1CCCO | -0.71 | nt | nt | i | 0 | 1
CCOc1ccc(NC(=O)CCC(=O)NNC(=O)COc2ccccc2C)cc1 | 1.4 | nt | -0.69 | + | 0 | 0
COc1cc(SC)ccc1C(=O)Nc1ncc(Cl)cc1Cl | -0.62 | nt | 0.63 | + | 1 | 4
CCn1nc([N+](=O)[O-])c2c(-c3nc4ccccc4o3)c(N)n(CCCOC)c2c1=O | -0.07 | nt | nt | + | 0 | 3
O=C(Nc1ccccc1)C1=C[C@H](c2ccc(Br)cc2)C[C@H](OCc2ccc(CO)cc2)O1 | -0.53 | nt | nt | i | 1 | 5

Compound activity from PubChem.
